ChEMBL document CHEMBL1126246, “Ester and amide derivatives of E64c as inhibitors of platelet calpains” (J Med Chem, 1992)

How the values were obtained:
[1] = target: T1, Calpain-1 catalytic subunit (Homo sapiens, UniProt P07384); assay: The calpain inhibitory activity(I 50) was measured as ability to enter the platelet and inhibit calpain in the intact cells(assay 3); (-)indicates little inhibition by 444 uM; format: cell-based
T1 sequence (P07384 whole entry): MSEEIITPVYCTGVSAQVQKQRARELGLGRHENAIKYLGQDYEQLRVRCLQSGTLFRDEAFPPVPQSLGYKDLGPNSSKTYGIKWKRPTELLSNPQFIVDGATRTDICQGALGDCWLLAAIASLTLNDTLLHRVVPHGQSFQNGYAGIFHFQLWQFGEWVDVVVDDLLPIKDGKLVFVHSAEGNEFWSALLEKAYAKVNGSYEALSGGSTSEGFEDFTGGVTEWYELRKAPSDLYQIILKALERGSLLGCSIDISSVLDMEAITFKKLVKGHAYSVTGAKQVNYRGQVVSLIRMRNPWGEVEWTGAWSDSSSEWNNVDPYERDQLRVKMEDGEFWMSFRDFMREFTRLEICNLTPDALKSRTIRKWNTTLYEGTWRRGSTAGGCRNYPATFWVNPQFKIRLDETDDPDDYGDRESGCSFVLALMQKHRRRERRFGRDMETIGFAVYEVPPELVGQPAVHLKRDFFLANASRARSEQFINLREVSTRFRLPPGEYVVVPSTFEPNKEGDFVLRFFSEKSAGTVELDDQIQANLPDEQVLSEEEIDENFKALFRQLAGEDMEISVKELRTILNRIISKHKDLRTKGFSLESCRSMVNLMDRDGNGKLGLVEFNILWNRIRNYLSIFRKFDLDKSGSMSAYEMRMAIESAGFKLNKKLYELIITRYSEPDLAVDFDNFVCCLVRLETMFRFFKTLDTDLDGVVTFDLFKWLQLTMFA
Procedure, shortened: (§1)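 Washed human platelets (6 × 10⁸/mL, Hank's buffer) were preincubated with compound in DMSO at 30 °C for 15 min. Final concentrations were 0.8, 5.5, 44 or 440 μM. A23187 plus CaCl₂ was added for 10 min at room temperature. Samples were boiled in SDS sample buffer with leupeptin, run on 8% SDS-PAGE and stained with Coomassie. Loss of actin-binding protein and talin was scored.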

[2] = target: T1, Calpain-1 catalytic subunit; assay: The ability of compound to inhibit calpain in a preparation of lysed platelets was measured with a caseinolytic assay(assay 1); conditions: read-out: I50
Procedure, shortened: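 Washed human platelets (6 × 10⁸/mL) in Hank's solution were preincubated with inhibitor at 30 °C for 3 min. CaCl₂, Triton X-100 and [³H]casein were then added and incubated 20 min at 30 °C. The reaction was stopped with TCA, and TCA-soluble radioactivity was counted. I50 was estimated from fractional inhibition at five inhibitor concentrations.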

[3] = target: T1, Calpain-1 catalytic subunit; assay: The calpain inhibitory activity(I 50) was measured as ability to enter the platelet to inhibit calpain after cell lysis(assay 2); conditions: read-out: I50
Procedure, shortened: (§2)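 Washed human platelets (7 × 10⁸/mL, Hank's) were exposed to inhibitor for 15 min at 30 °C. Cells were diluted in Tyrode-HEPES pH 7.4, pelleted twice to remove free drug, resuspended in Hank's and equilibrated 3 min. They were then lysed with Triton X-100 plus CaCl₂ and [³H]casein for 20 min at 30 °C. TCA-soluble counts were measured. I50 came from a five-concentration line.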

[4] = target: T1, Calpain-1 catalytic subunit; assay: The calpain inhibitory activity(I 50) was measured as ability to enter the platelet and inhibit calpain in the intact cells(assay 3); (+)indicates substantial inhibition by 5-44 uM; format: cell-based; procedure, shortened: as §1
[5] = target: T1, Calpain-1 catalytic subunit; assay: The ability of compound to inhibit calpain in a preparation of lysed platelets was measured with a caseinolytic assay(assay 1); (+) indicates the compound was inhibitory, but I50 was not determined
[6] = target: T1, Calpain-1 catalytic subunit; assay: The calpain inhibitory activity(I 50) was measured as ability to enter the platelet to inhibit calpain after cell lysis(assay 2); (-)indicates little inhibition by 444 uM; procedure, shortened: as §2

SMILES | I50 [1] | IC50 [2] [nM] | IC50 [3] [nM] | I50 [4] | I50 [5] | I50 [6]
CCCCC(COC(=O)[C@H]1O[C@@H]1C(=O)N[C@@H](CC(C)C)C(=O)NCCC(C)C)NC(=O)[C@H](CC(C)C)NC(=O)OCc1ccccc1 (stereo partly drawn) | Little inhibition | 100000 | – | – | – | –
CC(C)CCNC(=O)[C@H](CC(C)C)NC(=O)[C@H]1O[C@@H]1C(=O)NCCc1c[nH]c2ccc(O)cc12 | Little inhibition | 6000 | 4000 | – | – | –
CC(C)CCNC(=O)[C@H](CC(C)C)NC(=O)[C@H]1O[C@@H]1C(=O)OCCBr | – | 1000 | 2000 | substantial inhibition by 5-44 uM | – | –
CC(C)CCNC(=O)[C@H](CC(C)C)NC(=O)[C@H]1O[C@@H]1C(=O)Oc1ccc2[nH]cc(CCNC(=O)OC(C)(C)C)c2c1 | – | 2000 | 2000 | substantial inhibition by 5-44 uM | – | –
CC(C)CCNC(=O)[C@H](CC(C)C)NC(=O)[C@H]1O[C@@H]1C(=O)OCc1ccccc1Cl | – | – | 2000 | substantial inhibition by 5-44 uM | substantial inhibition by 5-44 uM | –
CC(C)CCNC(=O)[C@H](CC(C)C)NC(=O)[C@H]1O[C@@H]1C(=O)OCC(Br)(Br)Br | – | – | 5000 | substantial inhibition by 5-44 uM | substantial inhibition by 5-44 uM | –
CC(C)CCNC(=O)[C@H](CC(C)C)NC(=O)[C@H]1O[C@@H]1C(=O)OCCCl | – | 2000 | 300 | substantial inhibition by 5-44 uM | – | –
CC(C)CCNC(=O)[C@H](CC(C)C)NC(=O)[C@H]1O[C@@H]1C(=O)OCC(Cl)(Cl)Cl | – | 700 | 1000 | substantial inhibition by 5-44 uM | – | –
CC(C)CCNC(=O)[C@H](CC(C)C)NC(=O)[C@H]1O[C@@H]1C(=O)OCC(F)(F)F | – | – | 2000 | substantial inhibition by 5-44 uM | substantial inhibition by 5-44 uM | –
CC(C)CCNC(=O)[C@H](CC(C)C)NC(=O)[C@H]1O[C@@H]1C(=O)O [E-64C] | Little inhibition | 40 | – | – | – | Little inhibition
CCOC(=O)[C@H]1O[C@@H]1C(=O)N[C@@H](CC(C)C)C(=O)NCCC(C)C [ALOXISTATIN] | – | 4000 | 4000 | substantial inhibition by 5-44 uM | – | –
CC(C)CCNC(=O)[C@H](CC(C)C)NC(=O)[C@H]1O[C@@H]1C(=O)OCCI | – | – | 6000 | substantial inhibition by 5-44 uM | substantial inhibition by 5-44 uM | –
CC(C)CCNC(=O)[C@H](CC(C)C)NC(=O)[C@H]1O[C@@H]1C(=O)OCCF | – | 500 | 3000 | substantial inhibition by 5-44 uM | – | –
